T cruzi repl = T. cruzi replication inhibition | 300,000 compounds, 1.4% hits | inhibition, % (no concentration beside the values) | T. cruzi beta-gal in NIH3T3, luminescence, 90 h;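 active means mean inhibition across valid replicates above about 55%, limit read from the data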;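 further: signal also drops with host cell toxicity which is not excluded here; 0% = plate median of DMSO wells and 100% = zero luminescence signal; higher percent means less beta-gal luminescence so fewer parasites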
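Material: NIH/3T3 host cells with β-galactosidase reporter T. cruzi; Input: 5,000 host fibroblasts per well; Medium: DMEM, 2% fetal bovine serum; Compound: 50 nL DMSO compound solution per well; Schedule: 3 h host attachment, then at least 90 h co-culture; Detection: luminescent β-galactosidase signal after 60 min lysis.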
XBP1 UPR activ = activators of adaptive arm of unfolded protein response (XBP1) | activation, % at 20 µM | CHO-XBP1 luciferase reporter, IRE1-XBP1 UPR activation, luminescence; percent of tunicamycin response, DMSO as zero | 330,000 compounds, 0.33% hits;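 active means versus positive control, 20 µM dose yields 30% or more activation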;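 further: 100% = tunicamycin at 10 µg/mL and 0% = DMSO only wells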
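Signal: luciferase luminescence; Assay system: CHO-XBP1 luciferase reporter cells; Amount: one thousand reporter cells per well; Dosing: 20 µM single concentration, DMSO 1%; Benchmarks: high control tunicamycin 10 µg/mL final, low control DMSO vehicle only; Schedule: 6 h compound exposure at 37 °C, 5% CO2; Evaluation: percent activation relative to tunicamycin reference.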
Dynein transport = dynein cargo transport inhibition | 3617.4 mouse cells, GR-EGFP nuclear translocation imaging; test concentration mostly 20 µM; stimulated with dexamethasone, 1 µM; active compounds read low | z-score, hits read low | 220,000 compounds, 0.47% hits | AID 1381;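 active means plate z-score of nuclear minus cytoplasmic receptor signal below a set negative limit, without overly bright fluorescence or cell loss, cut at about -3.5 in these data, passing the limit was not always enough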;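 further: z-score of nuclear minus cytoplasmic ring GR-EGFP intensity difference per well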
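medium = tetracycline-free induction medium containing charcoal-stripped FBS | probe or stimulus = dexamethasone, 1.0 µM final | timing = 48 h induction, then 1 h compound, then 30 min agonist, 37 °C | detection = automated 10x imaging of fixed Hoechst-stained cells | read-out basis = nuclear versus cytoplasmic GR-EGFP signal, averaged per well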
UPR CHOP act = apoptotic UPR (CHOP) activation; 330,000 compounds, 0.34% hits; AID 449763; activation, % at 10 µM; CHO-CHOP luciferase reporter, luminescence; percent of tunicamycin response over DMSO baseline;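 active means at 10 µM dose, activation of 40% or more, normalized to positive control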;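 further: 100% = tunicamycin at 10 µg/mL and 0% = DMSO alone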
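Test system: CHO-CHOP cells, stable luciferase reporter of PERK-eIF2a-CHOP signalling | Quantity: 500 CHO-CHOP cells per well | Buffer or medium: F12 plus 10% serum | Compound dosing: 10 µM single point, 0.5% DMSO | Schedule: 6 h compound treatment, 37 °C | Signal: Luciferase luminescence | Control set: Tunicamycin high control, DMSO low control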
CHOP inh = inhibitors of CHOP induction in ER stress response. CHO-K1 CHOP-promoter luciferase, tunicamycin-induced, 15-18 h. inhibition, % at 10 µM. 220,000 compounds, 3.8% hits;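 active means compounds that reduced the stress-induced luciferase reporter signal by more than about 70% of percent inhibition, limit read from the data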;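 further: 0% = tunicamycin plus vehicle and 100% = wells without tunicamycin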
Lmaj promast = Leishmania major promastigote growth inhibition; 200,000 compounds, 9% hits; Leishmania major promastigotes, resazurin fluorescence viability; inhibition, % at 10 µM; in the data active means inhibition above about 50%;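 further: promastigotes grown with compound for 44 hours at 28 °C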
CHOP confirm = confirmation of CHOP induction inhibitors | shares compounds with CHOP inh | CHO-CHOP promoter luciferase reporter, tunicamycin-induced, luminescence | inhibition, % at 10 µM | 2,100 compounds, 45% hits;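 active means mean of three repeat readings of reporter signal inhibition above a set limit, cut at about 70% in these data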;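 further: 0% = tunicamycin plus vehicle and 100% = wells lacking tunicamycin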
Numbers without * were called inactive; . = no result shown. This is one part of a sample in which hits are shown more often than they occur.

SMILES	T cruzi repl	XBP1 UPR activ	Dynein transport	UPR CHOP act	CHOP inh	Lmaj promast	CHOP confirm
Cc1ccc(-n2ccc(=O)c(-c3ccnc(SCc4cccc(Cl)c4)n3)n2)cc1	26.5	-2.1	-0.317	-0.4	98.2*	-0.6	53.6
COc1ccccc1NC(=O)c1ccccc1S(=O)(=O)c1ccccc1[N+](=O)[O-]	-4.2	-1.4	-0.0234	2.1	25.7	-2.9	.
O=C(CSc1nnc(SCc2cccc3ccccc23)s1)N=Nc1c(O)[nH]c2ccccc12	.	.	-0.112	.	96.6*	-6.6	15.3
CC1CCN(S(=O)(=O)c2ccc3c(c2)C(=NO)c2cc(S(=O)(=O)N4CCC(C)CC4)ccc2-3)CC1	.	-12.4	1.87	-9.6	108.1*	16.2	138.5*
O=c1[nH]c(=O)n(Cc2ccco2)c2c1C(C(F)(F)F)(C(F)(F)F)N=C(c1ccc(F)cc1)N2	-36.1	4.9	0.593	3.7	100.5*	11.9	86.8*
COc1ccc(OC)c(NS(=O)(=O)c2cc3c4c(c2)CCN4C(=O)CC3)c1	4.8	0.4	.	0.1	.	.	.
Cc1nc(SCC(=O)Nc2ccc(F)cc2)c2oc3ccccc3c2n1	0.3	5.7	-0.372	-5.0	106.4*	11.1	18.9
O=C(Nc1ccccc1N1CCN(C(=O)c2ccccc2)CC1)c1cc2ccccc2o1	.	4.2	-0.711	3.5	97.6*	21.4	25.7
Clc1ccccc1/C=N/NC1=Nc2cccc3cccc1c23	7.5	15.1	-1.52	7.6	98.5*	9.1	-22.4
O=C(C1CCN(S(=O)(=O)c2cnc[nH]2)CC1)N1CCN(c2ccc([N+](=O)[O-])cc2)CC1	-9.6	-4.3	.	0.7	.	.	.
Cc1nnc(Sc2cc(NCCO)c([N+](=O)[O-])c3nonc23)s1	14.0	.	-2.49	.	98.0*	-6.5	-10.8
COc1ccc(CCC(=O)NCCS(=O)(=O)N2CCN(c3ccc(OC)cc3)CC2)cc1	-18.1	-6.3	.	1.5	.	.	.
COc1cccc(C2=NNC(=NCc3ccccc3)SC2)c1	12.8	0.0	0.704	2.3	-2.7	31.8	.
Cc1nn(-c2ccc(C(F)(F)F)cn2)c(C)c1Oc1ccccc1O	-3.2	-0.6	-1.14	0.8	100.0*	46.2	101.6*
Nc1c(C(=O)Nc2nc3ccccc3s2)sc2nc(-c3cccs3)ccc12	51.9	28.9	9.39	26.1	101.9*	0.7	82.0*
CCc1cccc(NC(=O)Cn2c(=O)c3cccn3c3ccccc32)c1	16.1	0.1	.	0.9	.	.	.
CC(CN1C(C)CCCC1C)OC(=O)c1ccc(Cl)cc1Cl (stereo unspecified)	9.7	-1.9	-0.0249	-0.5	3.3	10.0	.
COc1ccc([C@H]2CC(=O)C=C(c3cc(C=O)ccc3OC)C2)cc1	.	1.0	.	1.6	.	.	.
Nc1nonc1-c1nc2ccccc2n1Cc1ccc(F)cc1Cl	-4.5	5.6	-1.24	4.1	100.0*	-4.7	-41.2
Nc1nc(COc2ccc(F)cc2Cl)nc(N2CCCCC2)n1	13.8	-3.5	-0.192	-1.2	47.3	9.1	.
N#Cc1ccccc1NC(=O)COC(=O)/C=C/c1ccc(S(=O)(=O)N2CCOCC2)cc1	.	-1.0	.	1.5	.	.	.
O=[N+]([O-])c1cccc(-c2nc(-c3ccccc3)c(-c3cccs3)[nH]2)c1	23.5	-0.7	-0.384	-1.1	64.1	13.7	.
Cc1ccc(NC(=O)C(C)OC(=O)COc2cccc(C(F)(F)F)c2)cc1 (stereo unspecified)	.	1.1	.	-1.3	.	.	.
O=C(Nc1nccs1)c1cc(-c2ccco2)nc2ccccc12	-11.2	.	-0.315	.	16.8	6.2	.
CC(C)(C)NC(=O)NC(=O)CN1CCN(C(c2ccccc2)c2ccccc2)CC1	13.0	0.1	0.127	1.4	48.9	45.7	.
SMILES	T cruzi repl	XBP1 UPR activ	Dynein transport	UPR CHOP act	CHOP inh	Lmaj promast	CHOP confirm
CC(C)Cn1c(CN2CCN(C)C(CCO)C2)nc2ccccc21 (stereo unspecified)	23.5	-0.9	.	-1.4	.	.	.
COc1cc(OC)cc(OC(=O)C2CCN(C(=O)c3ccc(Cl)cc3)CC2)c1	.	-1.5	.	-0.9	.	.	.
Cc1nc2ccc(NC(=O)c3cc([N+](=O)[O-])cc([N+](=O)[O-])c3Cl)cc2s1	.	.	-3.58*	.	107.2*	-3.3	5.6
O=C(COC(=O)c1ccc[n+]([O-])c1)Nc1ccc([N+](=O)[O-])cc1Cl	.	0.4	.	1.1	.	.	.
COc1ccc(C)cc1NC(=O)CCN1CCN(C/C=C/c2ccccc2)CC1	45.5	-1.8	.	1.7	.	.	.
COc1ccc(CCN2C(=O)c3[nH]nc(-c4ccccc4O)c3C2c2cccc(Cl)c2)cc1 (stereo unspecified)	27.8	5.6	1.55	1.5	104.4*	100.5*	88.0*
N#C/C(=C\c1ccc(-c2cccc([N+](=O)[O-])c2)o1)C(=O)N1CCOCC1	9.0	2.3	0.0369	5.5	-17.8	5.8	.
COc1cccc(OCCSc2nc(C)c(Cc3ccccc3)c(=O)[nH]2)c1	13.1	-4.6	0.438	-0.5	99.2*	-3.8	-76.1
CC(=O)c1sc(Nc2nc3cc4c(cc3s2)OCO4)nc1C	-12.4	.	-1.08	.	-36.8	40.3	.
C/C(=N\OCc1cccc(C(=O)O)c1)c1ccc(Cl)cc1	5.0	-8.8	0.259	-7.8	96.3*	.	111.4*
CCOC(=O)N1CCN(CC(O)COc2ccc3c(c2)CCC3)CC1 (stereo unspecified)	9.5	0.4	.	-1.5	.	.	.
CNc1nc(Sc2cccc(C(F)(F)F)c2)cc(C(F)(F)F)n1	-1.3	2.2	0.388	-3.5	101.1*	1.1	98.5*
CC(C)Oc1ccc(CNC(=O)CC(c2ccccc2)c2cc(Cl)ccc2O)cc1 (stereo unspecified)	56.4*	-1.4	1.56	0.3	97.5*	37.9	103.5*
CC(C)(C)OC(=O)NN1CC(=O)N2[C@@H](Cc3c([nH]c4ccccc34)C2(C)C)C1=O	14.5	-1.9	.	1.5	.	.	.
NC(=O)CC(NC(=O)Cc1cccc2ccccc12)c1ccc(NC2CCCCC2)c([N+](=O)[O-])c1 (stereo unspecified)	-4.6	-0.4	0.714	0.7	105.0*	.	13.1
CCCSc1nc2cc(C)c(C)cc2n1CC(C)O (stereo unspecified)	5.8	0.2	0.738	3.2	-5.6	4.2	.

Screening data (PubChem)
